Activity calls are given as the source filed them. The calls are words filed in the database; no cut-off is given here.
Columns and labels:
[1] = molecular target: T1, Gastrin/cholecystokinin type B receptor (Rattus norvegicus, UniProt P30553); experiment: Displacement of [125I]-BH-CCK-8 from CCK-B receptor in rat cerebral cortex plasma membrane after 1 hr by liquid scintillation counting method; format: cell membranes
T1 sequence (P30553 whole entry): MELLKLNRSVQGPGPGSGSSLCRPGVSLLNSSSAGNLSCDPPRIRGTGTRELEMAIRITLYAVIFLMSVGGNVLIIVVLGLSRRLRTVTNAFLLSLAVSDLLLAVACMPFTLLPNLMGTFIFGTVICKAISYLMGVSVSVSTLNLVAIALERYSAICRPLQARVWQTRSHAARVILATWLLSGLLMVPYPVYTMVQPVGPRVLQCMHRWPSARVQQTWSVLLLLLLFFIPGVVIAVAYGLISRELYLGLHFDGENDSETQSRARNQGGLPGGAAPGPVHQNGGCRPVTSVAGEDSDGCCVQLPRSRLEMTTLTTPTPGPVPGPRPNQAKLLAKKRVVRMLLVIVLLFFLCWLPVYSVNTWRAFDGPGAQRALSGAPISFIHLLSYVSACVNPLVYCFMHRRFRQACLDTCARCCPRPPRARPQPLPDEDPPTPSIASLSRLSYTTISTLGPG
Method in brief: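 Rat cerebral cortex plasma membrane (100 μg per tube), receptor solubilized in detergent. Non-specific binding defined with 1 μM unlabeled CCK-8s. Bound and free ligand separated on filter mats, counted by liquid scintillation. IC50 by non-linear least-squares fitting.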

MIA PaCa-2 [2] = experiment: Cytotoxicity against human MIAPaCa2 cells assessed as reduction in cell viability after 24 hrs by MTT assay; format: functional, cell-based; conditions: MIA PaCa-2, 24 h
Method in brief: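 MiaPaca-2 cells seeded at 1000/well, incubated 24 h at 37 °C, 5% CO2, then exposed to varying compound concentrations in 200 μL standard growth medium for 24 h. MTT (5 mg/mL stock in PBS) added for 4 h at 37 °C. Formazan dissolved in DMSO, absorbance read at 540 nm. IC50 taken from dose–response graphs.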

[3] = molecular target: T2, Gastrin/cholecystokinin type B receptor (Mus musculus) (UniProt P56481); experiment: Inhibition of CCK-B receptor in lumen perfused albino mouse stomach assessed as reduction in boc-pentagastrin-induced gastric acid secretion at 1 uM after 45 mins relative to control; format: functional
T2 sequence (whole entry): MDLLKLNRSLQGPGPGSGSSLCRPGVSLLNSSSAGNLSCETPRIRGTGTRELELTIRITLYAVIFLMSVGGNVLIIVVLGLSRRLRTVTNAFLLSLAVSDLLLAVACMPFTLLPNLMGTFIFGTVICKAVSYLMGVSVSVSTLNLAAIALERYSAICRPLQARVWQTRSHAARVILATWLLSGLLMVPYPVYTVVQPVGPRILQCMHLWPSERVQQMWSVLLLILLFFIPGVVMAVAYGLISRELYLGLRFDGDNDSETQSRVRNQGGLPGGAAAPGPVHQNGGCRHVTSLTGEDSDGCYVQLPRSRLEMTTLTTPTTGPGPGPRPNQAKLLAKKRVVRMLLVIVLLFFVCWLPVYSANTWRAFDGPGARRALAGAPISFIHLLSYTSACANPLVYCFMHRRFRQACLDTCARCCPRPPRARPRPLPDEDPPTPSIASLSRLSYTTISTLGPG
Method in brief: (§1)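 Whole stomach excised from albino mice (25–30 g), lumen-perfused in an organ bath. Effluent pH monitored continuously with a pH probe. Acid output driven by sub-maximal Boc-pentagastrin (10 nM), measured before and 45 min after incubation with test compound. Percentage inhibition calculated.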

[4] = molecular target: T2, Gastrin/cholecystokinin type B receptor (Mus musculus); experiment: Inhibition of CCK-B receptor in lumen perfused albino mouse stomach assessed as reduction in boc-pentagastrin-induced gastric acid secretion after 45 mins relative to control; format: functional; method in brief: as §1
[5] = molecular target: T2, Gastrin/cholecystokinin type B receptor (Mus musculus); experiment: Inhibition of CCK-B receptor in lumen perfused albino mouse stomach assessed as reduction in boc-pentagastrin-induced gastric acid secretion at 100 nM after 45 mins relative to control; format: functional; method in brief: as §1
MIA PaCa-2 [6] = experiment: Cytotoxicity against human MIAPaCa2 cells assessed as reduction in cell viability at 1 to 10 uM after 72 hrs by MTT assay; format: functional, cell-based
MIA PaCa-2 [7] = experiment: Inhibition of boc-pentagastrin-induced cell proliferation in human MIAPaCa2 cells at 1 to 10 uM up to 120 hrs by MTT assay; format: functional, cell-based
Method in brief: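 MiaPaca-2 cells seeded at 4000/well in 10% FCS-DMEM, then made quiescent for 24 h in incomplete medium. Boc-pentagastrin and/or antagonist (1 or 10 μM) added in incomplete medium; medium with the same concentrations replaced daily. MTT read after 48–120 h, absorbance at 540 nm. DMSO control at each time point set as 100%.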

[8] = molecular target: T2, Gastrin/cholecystokinin type B receptor (Mus musculus); experiment: Inhibition of CCK-B receptor in lumen perfused albino mouse stomach assessed as reduction in boc-pentagastrin-induced gastric acid secretion at 300 nM after 45 mins relative to control; format: functional; method in brief: as §1
[9] = molecular target: T3, Gastrin/cholecystokinin type B receptor (Homo sapiens, UniProt P32239); experiment: Displacement of [125I]-gastrin17 from CCK-B receptor (unknown origin)
T3 sequence (P32239 whole entry): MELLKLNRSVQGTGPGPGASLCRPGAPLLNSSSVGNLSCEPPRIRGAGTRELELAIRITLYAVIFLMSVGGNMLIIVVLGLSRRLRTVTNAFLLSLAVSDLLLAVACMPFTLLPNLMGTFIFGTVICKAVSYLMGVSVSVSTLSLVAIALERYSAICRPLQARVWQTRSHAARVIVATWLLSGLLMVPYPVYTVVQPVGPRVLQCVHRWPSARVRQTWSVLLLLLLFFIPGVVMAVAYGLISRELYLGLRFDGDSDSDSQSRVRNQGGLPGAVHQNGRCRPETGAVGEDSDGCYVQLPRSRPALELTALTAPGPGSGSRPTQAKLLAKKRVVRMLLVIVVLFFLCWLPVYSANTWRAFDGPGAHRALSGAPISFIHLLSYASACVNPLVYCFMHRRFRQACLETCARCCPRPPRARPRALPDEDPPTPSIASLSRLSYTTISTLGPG

O=C(O)c1cccc(NC(=S)NNc2nc3ccccc3c(=O)n2-c2ccccc2)c1
IC50 [1]: 975 nM
IC50 (MIA PaCa-2 [2]): 180 µM
inhibition [3]: 48%
inhibition [4]: Dose-dependent effect

O=C1Nc2ccccc2/C1=N/Nc1nc2ccccc2c(=O)n1-c1ccc(Cl)cc1
IC50 (MIA PaCa-2 [2]): 100 µM
inhibition [5]: 58%
inhibition [4]: Dose-dependent effect

CCOc1ccc(NC(=S)NNc2nc3ccccc3c(=O)n2-c2ccc(Cl)cc2)cc1
IC50 [1]: 9.71 nM
IC50 (MIA PaCa-2 [2]): 80 µM
inhibition [5]: 53%
inhibition [4]: Dose-dependent effect

CCOc1ccc(-n2c(NNC(=S)Nc3ccc(Br)cc3)nc3ccccc3c2=O)cc1
IC50 [1]: 2 nM
IC50 (MIA PaCa-2 [2]): 10 µM
Activity (MIA PaCa-2 [6]): Active
inhibition (MIA PaCa-2 [7]): Active
inhibition [5]: 39%
inhibition [4]: Dose-dependent effect

O=C1Nc2ccccc2/C1=N/Nc1nc2ccccc2c(=O)n1-c1cccc(Cl)c1
IC50 [1]: 384 nM
IC50 (MIA PaCa-2 [2]): 92 µM
inhibition [5]: 58%
inhibition [4]: Dose-dependent effect

CCOc1ccc(-n2c(NNC(=S)Nc3ccc(Cl)cc3)nc3ccccc3c2=O)cc1
IC50 [1]: 11.5 nM
IC50 (MIA PaCa-2 [2]): 250 µM
inhibition [5]: 58%
inhibition [4]: Dose-dependent effect

CCOc1ccc(-n2c(NNC(=S)Nc3cccc(C(=O)O)c3)nc3ccccc3c2=O)cc1
IC50 [1]: 0.66 nM
IC50 (MIA PaCa-2 [2]): 280 µM
inhibition [5]: 58%
inhibition [4]: Dose-dependent effect

O=C1Nc2ccccc2/C1=N/Nc1nc2ccccc2c(=O)n1-c1cccc(Br)c1
IC50 [1]: 19.5 nM
IC50 (MIA PaCa-2 [2]): 200 µM
inhibition [5]: 62%
inhibition [4]: Dose-dependent effect

CCOc1ccc(-n2c(N/N=C3\C(=O)Nc4ccccc43)nc3ccccc3c2=O)cc1
IC50 [1]: 17.4 nM
IC50 (MIA PaCa-2 [2]): 80 µM
inhibition [5]: 48%
inhibition [4]: Dose-dependent effect

O=C(O)c1cccc(NC(=S)NNc2nc3ccccc3c(=O)n2-c2ccc(Br)cc2)c1
IC50 [1]: 0.2 nM
IC50 (MIA PaCa-2 [2]): 200 µM
inhibition [5]: 39%
inhibition [4]: Dose-dependent effect

O=C(O)c1cccc(NC(=S)NNc2nc3ccccc3c(=O)n2-c2cccc(Br)c2)c1
IC50 [1]: 8.64 nM
IC50 (MIA PaCa-2 [2]): 150 µM
inhibition [5]: 62%
inhibition [4]: Dose-dependent effect

Cc1cccc(NC(=O)NC2N=C(c3ccccc3)c3ccccc3N(C)C2=O)c1 (stereo not drawn)
IC50 (MIA PaCa-2 [2]): 0.0018 µM

Cc1ccc(-n2c(N/N=C3\C(=O)Nc4ccccc43)nc3ccccc3c2=O)cc1
IC50 [1]: 56.5 nM
IC50 (MIA PaCa-2 [2]): 10 µM
Activity (MIA PaCa-2 [6]): Active
inhibition (MIA PaCa-2 [7]): Active
inhibition [8]: 67%
inhibition [4]: Dose-dependent effect

CNc1cccc(NC(=O)NC2N=C(c3ccccn3)c3ccccc3N(CC(=O)C(C)(C)C)C2=O)c1 (stereo not drawn)
IC50 [9]: 0.1 nM

Reference: ChEMBL document CHEMBL4261533, “Identification of potent cholecystokinin-B receptor antagonists: synthesis, molecular modeling and anti-cancer activity against pancreatic cancer cells” (Medchemcomm, 2017)
